Screening data (PubChem)
FLuc stim CS: affects firefly luciferase, flagging false hits in luciferase stimulation screens; ATPlite luciferase biochemical, luminescence, 10 min; 0 = ATP-free wells, 1 = DMSO control; activation factor at 10 µM; 200,000 tested, under 10 active; P08659;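 active = luciferase activation factor, scaled between plate controls, of at least 2 with compound at 10 µM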
Target sequence (P08659 whole entry, looked up): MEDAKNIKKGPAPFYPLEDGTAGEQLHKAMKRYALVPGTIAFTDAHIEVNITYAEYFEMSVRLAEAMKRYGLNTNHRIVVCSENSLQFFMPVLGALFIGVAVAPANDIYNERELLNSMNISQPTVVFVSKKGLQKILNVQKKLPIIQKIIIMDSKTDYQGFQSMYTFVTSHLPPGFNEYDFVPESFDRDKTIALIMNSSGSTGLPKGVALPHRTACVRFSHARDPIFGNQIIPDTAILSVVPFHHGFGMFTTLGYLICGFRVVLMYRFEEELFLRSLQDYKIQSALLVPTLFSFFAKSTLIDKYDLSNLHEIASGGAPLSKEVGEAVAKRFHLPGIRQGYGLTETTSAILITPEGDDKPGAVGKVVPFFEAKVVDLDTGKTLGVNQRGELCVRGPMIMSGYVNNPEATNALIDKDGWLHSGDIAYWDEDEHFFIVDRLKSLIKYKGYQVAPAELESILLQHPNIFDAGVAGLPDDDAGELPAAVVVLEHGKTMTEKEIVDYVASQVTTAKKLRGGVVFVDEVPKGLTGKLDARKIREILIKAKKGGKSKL
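Assay system: Luciferase/luciferin detection reagent, cell-free biochemical luciferase assay / Read-out: luciferase activation / Benchmarks: No-ATP low control, compound-free enzyme-plus-ATP high control / Medium: PBS buffer for ATP / Detection: luminescence measurement of luciferase light output / Schedule: 10 min at ambient temperature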
PPC-1+TRAIL kill: kills PPC-1 cancer cells in the presence of TRAIL. PPC-1 cells + TRAIL, ATPLite viability luminescence. cell killing (% activity), % at 4 µM or 5 µM. 220,000 compounds, 0.41% hits. AID 1443;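 active = cell killing above 50% in the first pass at 4 µM, then a duplicate retest at 5 µM averaging 50% or more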
FLuc inhib CS: counter-screen for luciferase assay inhibitors: firefly luciferase inhibition. ATPLite firefly luciferase biochemical luminescence, 10 min. inhibition, % at 10 µM. 200,000 compounds, 1.5% hits;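 active = inhibition above about 50% when tested at 10 µM, limit read from the data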
C8 TRAIL sens: caspase-8 TRAIL sensitization; 360,000 compounds, 1% hits; AID 624354; inhibition (viability loss, TRAIL sensitization), % at 10 µM; NB7+C8 cells + TRAIL, ATPlite viability luminescence;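 active = compounds causing at least 50% loss of cell viability in the single-dose screen, relative to plate controls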
Each line names hits and unclear results; the compound was inactive in the other large screens. Most compounds without a hit are left out; they make up all but 1.5% or so of the library.

O=C(Cn1ncc(Cl)c(Cl)c1=O)NC1CCS(=O)(=O)C1 (configuration not stated)	none (no result: FLuc stim CS, FLuc inhib CS)
O=C(NC1CCc2ccccc21)c1cc(COc2cncc(Cl)c2)on1 (configuration not stated)	none (no result: FLuc stim CS, PPC-1+TRAIL kill, FLuc inhib CS)
COc1ccccc1N(Cc1ccccc1)S(=O)(=O)c1cccc(C(=O)Nc2cc(C)ccn2)c1	C8 TRAIL sens 61.3 (no result: FLuc stim CS, PPC-1+TRAIL kill, FLuc inhib CS)
COCCn1c(C)cc(C(=O)CSc2n[nH]c(N)n2)c1C	none
O=c1[nH]nc(N2CCOCC2)c(=O)[nH]1	none (no result: FLuc stim CS, FLuc inhib CS)
COc1ccc(-c2nc(-c3cccnc3)no2)cc1OC	none (no result: FLuc stim CS, FLuc inhib CS)
COC(=O)c1cccc(NC(=O)c2cc3ccccc3o2)c1	C8 TRAIL sens 50.1 (no result: FLuc stim CS, PPC-1+TRAIL kill, FLuc inhib CS)
COc1ccccc1NC(CC(=O)c1ccccc1)C(=O)OCC(=O)c1ccc(C)c(C)c1 (configuration not stated)	C8 TRAIL sens 58.0
CC(=O)Nc1ccc(NC(=O)CSc2nnc(NC(=O)c3ccccc3F)s2)cc1	C8 TRAIL sens 66.3 (no result: FLuc stim CS, PPC-1+TRAIL kill, FLuc inhib CS)
Cc1cccc(NC(=O)CNC(=O)Cn2ncc(Cl)c(Cl)c2=O)c1C	C8 TRAIL sens 74 (no result: FLuc stim CS, PPC-1+TRAIL kill, FLuc inhib CS)
N#Cc1c(/N=C/c2ccco2)sc2c1CCCCC2	FLuc inhib CS 93.8
O=C(N/N=C/c1c(Cl)cccc1Cl)c1n[nH]c2c1CCCC2	none
O=C(COC(=O)c1n[nH]c2ccccc12)NC(=O)NC12CC3CC(CC(C3)C1)C2	C8 TRAIL sens 57.5
CC(C)CC(=O)Nc1ccc(-c2cn3cccnc3n2)cc1	none (no result: FLuc stim CS, PPC-1+TRAIL kill, FLuc inhib CS)
CCOc1ccc(NC(=S)N2CCC(C(N)=O)CC2)cc1	none
Cn1c(Cn2nnc(-c3ccccc3)n2)nnc1SCc1ccccc1Cl	none
O=C(Cn1ncc(Cl)c(Cl)c1=O)NC1CCCCC1	C8 TRAIL sens 96 (no result: FLuc stim CS, PPC-1+TRAIL kill, FLuc inhib CS)
COc1cc(/C=C/c2ccc3cccc([N+](=O)[O-])c3n2)ccc1OCC(=O)O	FLuc inhib CS 57.5
COc1ccccc1/C=N/NC(=O)c1ccc2c(c1)OCO2	none (no result: FLuc stim CS, PPC-1+TRAIL kill, FLuc inhib CS)
Cc1cc(C(=O)CSc2nnc(N)s2)c(C)n1Cc1ccco1	FLuc inhib CS 80.5
O=C(CC(Nc1ccccc1)C(=O)O)c1ccccc1 (configuration not stated)	FLuc inhib CS 78
CCOC(=O)c1nn(-c2ccc(C)c(C)c2)cc1O	FLuc inhib CS 50.1
O=C(O)CCC(=O)Nc1ccc(SSc2ccc(NC(=O)CCC(=O)O)cc2)cc1	none (no result: FLuc stim CS, PPC-1+TRAIL kill, FLuc inhib CS)
CN(C)CCNC(=O)c1cccc(-c2cnc3c(NC=O)cc(-c4cc(F)c(F)c(F)c4)cn23)c1	none (no result: FLuc stim CS, PPC-1+TRAIL kill, FLuc inhib CS)
COCc1ccc(C(=O)N2CCCC(N3CCN(c4cccc(Cl)c4)CC3)C2)s1 (configuration not stated)	none (no result: FLuc stim CS, PPC-1+TRAIL kill, FLuc inhib CS)
O=C(N/N=C\c1cccc(OC(=O)c2ccco2)c1)c1ccc2c(c1)OCO2	PPC-1+TRAIL kill 53, FLuc inhib CS 70, C8 TRAIL sens 86
CCC(=O)Oc1ccc(-c2cnc3ccccc3n2)cc1	FLuc inhib CS 64
O=C1Nc2ccccc2/C1=N\N=C\c1ccc(O)c(O)c1	C8 TRAIL sens 57 (no result: FLuc stim CS, FLuc inhib CS)
CCc1ccc(C(=O)COC(=O)c2n[nH]c3ccccc23)cc1	FLuc inhib CS 62.6
COc1ccccc1NC(CC(=O)c1ccccc1)C(=O)OCC(=O)c1ccc(Br)cc1 (configuration not stated)	C8 TRAIL sens 63.4
Nc1nnc(SCC(=O)c2ccco2)s1	none
COc1cccc(C=NN2CCCCCC2)c1OC	none (no result: FLuc stim CS, PPC-1+TRAIL kill, FLuc inhib CS)
COc1cc2oc(=O)ccc2cc1[C@@H](O)[C@@H]1OC(C)(C)OC1(C)C	none (no result: FLuc stim CS, PPC-1+TRAIL kill, FLuc inhib CS)
Cc1ccccc1NC(=O)N1C2CCC1CC(O)(c1cccnc1)C2 (configuration not stated)	none
Cn1c(C(=O)N2CCc3ccccc3C2)cc2oc3ccccc3c21	none
c1ccc(Oc2ccc(-c3ccn[nH]3)cc2)cc1	none (no result: FLuc stim CS, FLuc inhib CS)
COc1cc(CNC[C@H]2O[C@@H](n3cc(C)c(=O)[nH]c3=O)C[C@@H]2O)ccc1OCc1cccc(Cl)c1	none (no result: FLuc stim CS, PPC-1+TRAIL kill, FLuc inhib CS)
Nc1n[nH]c(=S)n1/N=C1/C(=O)Nc2ccccc21	FLuc inhib CS 69.9
CC1(c2nnnn2Cc2ccccc2)CCC(=O)N1Cc1cccnc1 (configuration not stated)	none (no result: FLuc stim CS, PPC-1+TRAIL kill, FLuc inhib CS)
Cc1ccc(-c2csc(NC(=O)c3ccc(-c4ccccc4)cc3)n2)o1	C8 TRAIL sens 65.7
N/C(=N\OC(=O)c1ccccc1)C(Cc1ccccc1)C(=O)NOC(=O)c1ccccc1 (configuration not stated)	C8 TRAIL sens 89.4 (no result: FLuc stim CS, PPC-1+TRAIL kill, FLuc inhib CS)
O=C(N/N=C/c1ccc(OC(=O)c2ccccc2Cl)cc1)c1ccccn1	none (no result: FLuc stim CS, PPC-1+TRAIL kill, FLuc inhib CS)
COc1ccc(OCc2n(CC(=O)OC3CC(C)CCC3C(C)C)c3ccccc3[n+]2C)cc1 (configuration not stated)	none (no result: FLuc stim CS, FLuc inhib CS)
CCN(CC)S(=O)(=O)c1ccc(NC(=O)CCN2C(=O)C3CC=CCC3C2=O)cc1 (configuration not stated)	none (no result: FLuc stim CS, PPC-1+TRAIL kill, FLuc inhib CS)
C=CC(=O)Nc1ccc(Nc2nc(NC3CCC(N(C)C)CC3)nc3c2ncn3C(C)C)cc1 (configuration not stated)	C8 TRAIL sens 72.9 (no result: FLuc stim CS, PPC-1+TRAIL kill, FLuc inhib CS)
O=C(Cn1[nH]c(=O)c2ccccc2c1=O)N1CCN(S(=O)(=O)c2ccc(Cl)cc2)CC1	none (no result: FLuc stim CS, PPC-1+TRAIL kill, FLuc inhib CS)
CCC(=O)Oc1ccc(-c2nc(-c3cccnc3)no2)cc1	FLuc inhib CS 61
CCCc1nn(C)c(C(=O)Nc2cccc(Cl)c2)c1Cl	PPC-1+TRAIL kill 50.7
Cc1ccccc1Nc1c(-c2ccc(N3CCOCC3)cc2)nc2ncccn12	FLuc inhib CS 59.0
O=C(NCCN1C(=O)S/C(=C\c2ccc(F)cc2)C1=O)c1cccc(S(=O)(=O)N2CCOCC2)c1	none
CCOC(=O)c1cnc2c(Cl)c(Cl)ccc2c1N1CCN(C)CC1	C8 TRAIL sens 58.7
N#Cc1c(/N=C/c2cccs2)sc2c1CCC2	FLuc inhib CS 61.8
Cc1cc(C2=NNC(=NC3CC3)SC2)c(C)n1Cc1ccco1	FLuc inhib CS 95.8
O=[N+]([O-])c1cc(S(=O)(=O)N2CCCC2)ccc1N/N=C/c1cccnc1	none
CCN(CC)S(=O)(=O)c1cccc(NC(=O)CC2CCCC2)c1	none (no result: FLuc stim CS, PPC-1+TRAIL kill, FLuc inhib CS)
Cc1cccc(NC(=O)CNC(=O)CSc2ncccn2)c1C	none (no result: FLuc stim CS, PPC-1+TRAIL kill, FLuc inhib CS)
CCOC(=O)C1CCN(CC(O)COc2ccc(S(=O)(=O)N3CCCC3)cc2[N+](=O)[O-])CC1 (configuration not stated)	none (no result: FLuc stim CS, PPC-1+TRAIL kill, FLuc inhib CS)
O=C(Nc1nc2ccccc2n1CCN1CCCC1)C1CCCCC1	none
COc1cccc(C(=O)Nc2nnc(SCC(=O)Nc3ccc(NC(C)=O)cc3)s2)c1	C8 TRAIL sens 67.7 (no result: FLuc stim CS, PPC-1+TRAIL kill, FLuc inhib CS)
C=CCN1C=CC(=C/C=C(/C#N)C(=O)OCC)C=C1	FLuc inhib CS 82, C8 TRAIL sens 49
CN(C)CCNC(=O)c1cccc(-c2cc(NC=O)c3ncc(-c4cccc(C(F)(F)F)c4)n3c2)c1	C8 TRAIL sens 79 (no result: FLuc stim CS, PPC-1+TRAIL kill, FLuc inhib CS)
CCOC(=O)c1nn(-c2ccc([N+](=O)[O-])cc2)cc1O	none (no result: FLuc stim CS, FLuc inhib CS)
COc1ccc(N=C2S/C(=C\c3ccc(Cl)c([N+](=O)[O-])c3)C(=O)N2CCN(C)C)cc1	C8 TRAIL sens 80.4 (no result: FLuc stim CS, PPC-1+TRAIL kill, FLuc inhib CS)
CC(C)Oc1ccc2c(=O)c(-c3ccccc3)coc2c1	FLuc inhib CS 61
